Test results taken from ChEMBL document CHEMBL1145462, “In vivo pharmacodynamic activity of the glycopeptide dalbavancin” (Antimicrob Agents Chemother, 2007).
In brackets after ≈: the same amount, converted by molar mass.

Columns and labels:
[1] = (§1) Half life in bacterial pathogen-infected neutropenic Swiss ICR mouse thigh infection model at 40 mg/kg, ip; assay type: ADME, organism-based; parameters: dose 40 mg/kg, route intraperitoneal; conditions: in vivo
In short: (§2)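 Thigh-infected neutropenic mice received single intraperitoneal doses (2.5, 5, 10, 20, 40, 80 mg/kg; 0.2 ml/dose). Blood was drawn by retroorbital aspiration from groups of three mice at 0.5, 1, 2, 4, 6, 24, 48, 72 and 96 h. Plasma levels were measured by microbiologic assay with Bacillus subtilis (detection limit 0.10 mg/liter). Noncompartmental analysis was used: half-life by linear least-squares regression, AUC by trapezoidal rule.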

Streptococcus pneumoniae [2] = assay: Antibacterial activity against Streptococcus pneumoniae 1329 by microdilution method; assay type: functional
In short: (§3)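 MIC and MBC were determined by CLSI broth microdilution, in duplicate on at least two occasions. Staphylococci were grown in Mueller-Hinton broth and agar; pneumococci were plated on sheep blood agar.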

Streptococcus pneumoniae [3] = assay: AUC/MIC ratio of Streptococcus pneumoniae 1199 infected neutropenic mouse thigh infection model at 0.99 mg/kg, ip administered every 72 hrs by 2-log killing experiment; assay type: functional; conditions: route intraperitoneal
Streptococcus pneumoniae [4] = assay: Antibacterial activity against Streptococcus pneumoniae ATCC 10813 by microdilution method; assay type: functional; in short: as §3
Staphylococcus aureus [5] = assay: AUC/MBC ratio of Staphylococcus aureus 31005 infected neutropenic mouse thigh infection model at 94.6 mg/kg, ip administered every 72 hrs by 1-log killing experiment; assay type: functional; conditions: route intraperitoneal
Staphylococcus aureus [6] = assay: AUC/MIC ratio of Staphylococcus aureus 33591 infected neutropenic mouse thigh infection model at 93 mg/kg, ip administered every 72 hrs by 1-log killing experiment; assay type: functional; conditions: route intraperitoneal
Streptococcus pneumoniae [7] = assay: Bactericidal activity in ip dosed penicillin-susceptible Streptococcus pneumoniae ATCC 10813 infected neutropenic mouse thigh infection model assessed as reduction of colony count after 48 hrs by time kill study; assay type: functional, Thigh muscle
In short: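 Neutropenic mice with thigh infection treated 2 h post-inoculation with single ip doses of 0.625, 1.25, 2.5, 5 or 10 mg/kg. Two mice per time point, sampled 0.5–96 h, with untreated controls. Thighs processed for CFU, reported as mean ± standard deviation log10 CFU/thigh.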

Streptococcus pneumoniae [8] = assay: AUC/MIC ratio of Streptococcus pneumoniae 1325 infected neutropenic mouse thigh infection model at 0.83 mg/kg, ip administered every 72 hrs by static effect experiment; assay type: functional; conditions: route intraperitoneal
Staphylococcus aureus [9] = assay: AUC/MIC ratio of methicillin-resistant Staphylococcus aureus infected neutropenic mouse thigh infection model at 45.3 mg/kg, ip administered every 24 hrs by 1-log killing experiment; assay type: functional; conditions: route intraperitoneal
Staphylococcus aureus [10] = assay: AUC/MBC ratio of Staphylococcus aureus Smith infected neutropenic mouse thigh infection model at 50.7 mg/kg, ip administered every 24 hrs by 1-log killing experiment; assay type: functional; conditions: route intraperitoneal
Streptococcus pneumoniae [11] = assay: AUC/MIC ratio of Streptococcus pneumoniae 1293 infected neutropenic mouse thigh infection model at 0.55 mg/kg, ip administered every 24 hrs by 1-log killing experiment; assay type: functional; conditions: route intraperitoneal
[12] = Half life in bacterial pathogen-infected neutropenic Swiss ICR mouse thigh infection model at 20 mg/kg, ip; assay type: ADME, organism-based; parameters: dose 20 mg/kg, route intraperitoneal; conditions: in vivo; in short: as §2
Staphylococcus aureus [13] = assay: AUC/MIC ratio of methicillin-resistant Staphylococcus aureus infected neutropenic mouse thigh infection model at 43 mg/kg, ip administered every 72 hrs by static effect experiment; assay type: functional; conditions: route intraperitoneal
[14] = Cmax in bacterial pathogen-infected neutropenic Swiss ICR mouse thigh infection model at 40 mg/kg, ip; assay type: ADME, organism-based; parameters: dose 40 mg/kg, route intraperitoneal; conditions: in vivo; in short: as §2
Staphylococcus aureus [15] = assay: Antibacterial activity against methicillin-resistant Staphylococcus aureus by microdilution method; assay type: functional
In short: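 MICs in duplicate on at least two occasions by standard CLSI broth microdilution; S. aureus grown and quantified in Mueller-Hinton broth/agar.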

Staphylococcus aureus [16] = assay: AUC/MBC ratio of methicillin-resistant Staphylococcus aureus infected neutropenic mouse thigh infection model at 43 mg/kg, ip administered every 72 hrs by static effect experiment; assay type: functional; conditions: route intraperitoneal
Staphylococcus aureus [17] = assay: Bactericidal activity against […] Staphylococcus aureus ATCC 29213 infected neutropenic Swiss ICR mouse thigh infection model assessed as drug level causing 1-log reduction of bacterial count at 15 mg/kg, ip dosed every 36 hrs; assay type: functional; conditions: route intraperitoneal
[18] = AUC in bacterial pathogen-infected neutropenic Swiss ICR mouse thigh infection model at 2.5 mg/kg, ip; assay type: ADME, organism-based; parameters: dose 2.5 mg/kg, route intraperitoneal; conditions: in vivo
In short: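 Single-dose serum PK in thigh-infected neutropenic mice; intraperitoneal dalbavancin (0.2 ml/dose) at 2.5–80 mg/kg. Blood from groups of three mice at 0.5–96 h by retroorbital aspiration; plasma level by Bacillus subtilis microbiologic assay (detection limit 0.10 mg/liter). Noncompartmental analysis; AUC by trapezoidal rule from mean concentrations, extrapolated to infinity.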

Streptococcus pneumoniae [19] = assay: AUC/MIC ratio of Streptococcus pneumoniae 1325 infected neutropenic mouse thigh infection model at 0.99 mg/kg, ip administered every 72 hrs by 1-log killing experiment; assay type: functional; conditions: route intraperitoneal
Staphylococcus aureus [20] = assay: Antibacterial activity against Staphylococcus aureus ATCC 25923 in presence of 95% mouse serum ultrafiltrate; assay type: functional
In short: (§4)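 MIC determined in broth, heat-treated (100°C, 30 min) 95% mouse serum, and 95% mouse serum ultrafiltrate, using arithmetic dilutions of 0.02 mg/liter per tube. Protein binding estimated as (MIC in 95% serum − MIC in ultrafiltrate)/MIC in 95% serum.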

[21] = as §1; assay type: ADME, organism-based; parameters: dose 40 mg/kg, route intraperitoneal; conditions: in vivo; in short: as §2; remark: listed apart in the source
Staphylococcus aureus [22] = assay: Antibacterial activity against methicillin-resistant Staphylococcus aureus in presence of 95% mouse serum; assay type: functional; in short: as §4
Staphylococcus aureus [23] = assay: AUC/MIC ratio of Staphylococcus aureus 31005 infected neutropenic mouse thigh infection model at 94.6 mg/kg, ip administered every 72 hrs by 1-log killing experiment; assay type: functional; conditions: route intraperitoneal
Streptococcus pneumoniae [24] = assay: AUC/MIC ratio of Streptococcus pneumoniae 1293 infected neutropenic mouse thigh infection model at 1.28 mg/kg, ip administered every 72 hrs by 1-log killing experiment; assay type: functional; conditions: route intraperitoneal
Staphylococcus aureus [25] = assay: Bactericidal activity against […] Staphylococcus aureus ATCC 29213 infected neutropenic Swiss ICR mouse thigh infection model assessed as drug level causing 1-log reduction of bacterial count at 267 mg/kg, ip dosed every 24 hrs; assay type: functional; conditions: route intraperitoneal
Streptococcus pneumoniae [26] = assay: AUC/MIC ratio of Streptococcus pneumoniae ATCC 10813 infected neutropenic mouse thigh infection model at 1.54 mg/kg, ip administered every 24 hrs by 1-log killing experiment; assay type: functional; conditions: route intraperitoneal
Staphylococcus aureus [27] = assay: AUC/MIC ratio of Staphylococcus aureus 33591 infected neutropenic mouse thigh infection model at 74 mg/kg, ip administered every 72 hrs by static effect experiment; assay type: functional; conditions: route intraperitoneal
Staphylococcus aureus [28] = assay: AUC/MIC ratio of methicillin-resistant Staphylococcus aureus infected neutropenic mouse thigh infection model at 53.5 mg/kg, ip administered every 24 hrs by 2-log killing experiment; assay type: functional; conditions: route intraperitoneal
Streptococcus pneumoniae [29] = assay: Bactericidal activity against penicillin-susceptible Streptococcus pneumoniae ATCC 10813 infected neutropenic Swiss ICR mouse thigh infection model assessed as drug level causing 1-log reduction of bacterial count at 1.34 mg/kg, ip dosed every 24 hrs; assay type: functional; conditions: route intraperitoneal
Streptococcus pneumoniae [30] = assay: AUC/MIC ratio of Streptococcus pneumoniae 1329 infected neutropenic mouse thigh infection model at 1.18 mg/kg, ip administered every 24 hrs by 1-log killing experiment; assay type: functional; conditions: route intraperitoneal
Streptococcus pneumoniae [31] = assay: AUC/MIC ratio of Streptococcus pneumoniae 1329 infected neutropenic mouse thigh infection model at 0.90 mg/kg, ip administered every 24 hrs by static effect experiment; assay type: functional; conditions: dose 0.9 mg/kg; route intraperitoneal

CN[C@H]1C(=O)N[C@@H]2Cc3ccc(cc3)Oc3cc4cc(c3O[C@@H]3O[C@H](C(=O)O)[C@@H](O)[C@H](O)[C@H]3NC(=O)CCCCCCCCC(C)C)Oc3ccc(cc3Cl)[C@@H](O)[C@@H]3NC(=O)[C@H](NC(=O)[C@@H]4NC(=O)[C@@H](NC2=O)c2cc(cc(O)c2Cl)Oc2cc1ccc2O)c1ccc(O)c(c1)-c1c(O[C@H]2O[C@H](CO)[C@@H](O)[C@H](O)[C@@H]2O)cc(O)cc1[C@@H](C(=O)NCCCN(C)C)NC3=O [DALBAVANCIN]
half-life [1]: 10.4 h | MBC (Streptococcus pneumoniae [2]): 0.008 µg/mL (≈ 0.0044 µM) | MIC (Streptococcus pneumoniae [2]): 0.008 µg/mL (≈ 0.0044 µM) | RatioAUC/MIC (Streptococcus pneumoniae [3]): 35.3 | MBC (Streptococcus pneumoniae [4]): 0.03 µg/mL (≈ 0.0165 µM) | MIC (Streptococcus pneumoniae [4]): 0.03 µg/mL (≈ 0.0165 µM) | Ratio (Staphylococcus aureus [5]): 163 | RatioAUC/MIC (Staphylococcus aureus [6]): 160 | Activity (Streptococcus pneumoniae [7]): 4 | RatioAUC/MIC (Streptococcus pneumoniae [8]): 6 | RatioAUC/MIC (Staphylococcus aureus [9]): 452 | Ratio (Staphylococcus aureus [10]): 119 | RatioAUC/MIC (Streptococcus pneumoniae [11]): 21.7 | half-life [12]: 7.6 h | RatioAUC/MIC (Staphylococcus aureus [13]): 147 | Cmax [14]: 385 µg/mL | MBC (Staphylococcus aureus [15]): 0.25 µg/mL (≈ 0.138 µM) | MIC (Staphylococcus aureus [15]): 0.06 µg/mL (≈ 0.033 µM) | Ratio (Staphylococcus aureus [16]): 35.3 | Activity (Staphylococcus aureus [17]): 36 | AUC [18]: 98000 ng·h/mL | RatioAUC/MIC (Streptococcus pneumoniae [19]): 8.8 | MIC (Staphylococcus aureus [20]): 0.5 µg/mL | half-life [21]: 9.7 h | MIC (Staphylococcus aureus [22]): 32 µg/mL | RatioAUC/MIC (Staphylococcus aureus [23]): 325 | RatioAUC/MIC (Streptococcus pneumoniae [24]): 18 | ED 1-log kill (Staphylococcus aureus [25]): 267 mg/kg/day | RatioAUC/MIC (Streptococcus pneumoniae [26]): 8.7 | RatioAUC/MIC (Staphylococcus aureus [27]): 123 | RatioAUC/MIC (Staphylococcus aureus [28]): 519 | Activity (Streptococcus pneumoniae [29]): 1.54 | RatioAUC/MIC (Streptococcus pneumoniae [30]): 23.5 | RatioAUC/MIC (Streptococcus pneumoniae [31]): 18
